From PubChem
SKKanGAS inh: S. pyogenes SKKanGAS growth inhibitors in kanamycin, primary screen, streptokinase expression inhibitor project, SKKanGAS strain, BacTiter-Glo luminescence | AID 1662, 2009 | 300,000 compounds, 1.3% hits | inhibition, % at 7.5 µM | 6 h;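 active means mean replicate score, as percent of positive control median, at least 50; inconclusive means mean below 50 but one replicate at or above 50; inactive means mean and every replicate below 50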;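 further: strain carries kanamycin resistance gene driven by streptokinase promoter and grows in 40 µg/ml kanamycin; loss of luminescence reflects streptokinase promoter inhibition or plain growth inhibition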
CSC inhib: cancer stem cell viability inhibitors, primary screen, luminescence. cancer stem cell-like cells viability. inhibition, % at 7.5 µM. 300,000 compounds, 1.1% hits. AID 2717, 2010; in the data active means inhibition above about 75%; inconclusive means no clear call, values can overlap the other calls; tested in HMLE shEcad cells
Mdm2-MdmX inh: inhibitors of human Mdm2-MdmX association, primary screen, cell-based, luminescence, split luciferase, SaOS-2, uHTS | SaOS-2 split-luciferase Mdm2/MdmX complementation | inhibition, % at 8 µM | 330,000 compounds, 3% hits | AID 485346, 2010;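 active means inhibition of at least 50% at 8 µM in the primary screen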
Target sequence (O15151 whole entry, looked up): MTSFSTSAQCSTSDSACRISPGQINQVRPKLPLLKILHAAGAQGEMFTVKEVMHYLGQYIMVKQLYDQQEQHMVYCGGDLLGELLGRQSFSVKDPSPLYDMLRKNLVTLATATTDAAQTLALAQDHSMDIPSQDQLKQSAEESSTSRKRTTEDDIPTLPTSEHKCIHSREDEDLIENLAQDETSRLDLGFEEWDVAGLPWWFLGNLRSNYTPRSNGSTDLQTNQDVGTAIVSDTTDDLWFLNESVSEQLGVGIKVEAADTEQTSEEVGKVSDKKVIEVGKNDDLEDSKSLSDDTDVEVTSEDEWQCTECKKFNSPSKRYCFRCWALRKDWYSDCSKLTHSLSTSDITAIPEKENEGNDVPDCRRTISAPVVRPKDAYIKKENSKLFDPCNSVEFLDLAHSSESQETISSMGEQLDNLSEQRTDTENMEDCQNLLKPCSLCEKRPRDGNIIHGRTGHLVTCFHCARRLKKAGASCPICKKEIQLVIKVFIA
Target sequence (Q00987 whole entry, looked up): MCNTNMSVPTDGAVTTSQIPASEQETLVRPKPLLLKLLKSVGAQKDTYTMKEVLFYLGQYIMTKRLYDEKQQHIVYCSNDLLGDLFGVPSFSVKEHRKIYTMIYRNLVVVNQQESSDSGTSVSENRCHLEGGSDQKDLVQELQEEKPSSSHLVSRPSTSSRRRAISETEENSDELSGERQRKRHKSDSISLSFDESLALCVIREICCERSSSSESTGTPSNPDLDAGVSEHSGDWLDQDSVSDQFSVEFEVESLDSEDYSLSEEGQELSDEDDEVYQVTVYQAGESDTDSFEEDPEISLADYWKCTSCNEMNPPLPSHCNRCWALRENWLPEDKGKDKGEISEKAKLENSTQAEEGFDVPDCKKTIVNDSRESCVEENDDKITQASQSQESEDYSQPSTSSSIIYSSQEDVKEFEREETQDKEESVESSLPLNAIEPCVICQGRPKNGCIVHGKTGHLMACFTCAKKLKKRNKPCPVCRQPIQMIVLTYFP
T cruzi repl: inhibitors of intracellular T. cruzi growth, primary screen, luminescence, NIH3T3 host cells. inhibition, % (no concentration beside the values). AID 1885, 2009. 300,000 compounds, 1.4% hits. T. cruzi beta-gal in NIH3T3, 90 h;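 active means mean inhibition across valid replicates above about 55%, limit read from the data; inconclusive means mean below that limit but half or more replicates reach it; inactive means mean below it, under half of replicates reach it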;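 further: signal also drops with host cell toxicity which is not excluded here; higher percent means less beta-gal luminescence so fewer parasites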
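compound dosing = single 50 nL compound addition per well in DMSO | material = NIH/3T3 host cells with β-galactosidase reporter T. cruzi | input = 5,000 host fibroblasts per well | timing = ≥90 h infection period, 3 h prior cell attachment | read-out basis = percent inhibition of parasite-derived β-gal signal | detection = GalScreen β-gal luminescence, detergent lysis, 60 min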
aSyn 5UTR inh: MLPCN primary screen, SNCA 5' untranslated region; alpha-synuclein 5'UTR reporter, inhibitor activity; inhibition, % (tested at 7.5 µM); 300,000 compounds, 0.82% hits; in the data active means inhibition above about 60%; inconclusive means no clear call, values can overlap the other calls;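 further: H4 neuroglioblastoma cells stably carrying SNCA 5'UTR luciferase fusion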
Of the large screens only hits and unclear results are named; the others gave an inactive call; ! = not active in a repeat. Rows were chosen to be rich in hits. Some 5.4% of all compounds tested hit in one or more screens of this group.

Cc1ccccc1CC1(CO)CCCN(Cc2ccc(C#CC(C)(C)O)cc2)C1 (configuration not stated)	none
C/C(=N\NC(=O)CSc1nc(C)[nH]c1[N+](=O)[O-])c1ccc(F)cc1	SKKanGAS inh 56
CCN(C[C@H]1N[C@@](CC)(C(=O)OC)[C@H]2C(=O)N(Cc3ccccc3)C(=O)[C@@H]12)C(=O)Nc1ccc(C)cc1	none (no result: SKKanGAS inh, CSC inhib, T cruzi repl, aSyn 5UTR inh)
O=C(N/N=C/c1cc([N+](=O)[O-])ccc1O)c1c[nH]c2ccccc12	SKKanGAS inh 66, CSC inhib inconclusive
CCc1ccc(OCC(O)CN2CCN(c3ccccc3)CC2)cc1 (configuration not stated)	none (no result: CSC inhib)
CCOC(=O)c1sc(NC(=O)C2CC(=O)N(c3ccc(C)cc3)C2)nc1C (configuration not stated)	none
Cc1cc(NC(=O)CN2C(=O)c3ccccc3C2=O)no1	SKKanGAS inh 50
CC(=O)Nc1ccc(O)c(-c2nc3ccccc3s2)c1	none
CCOC(=O)Nc1ccc2c(c1)N(C(=O)CCN1CCOCC1)c1ccccc1S2	T cruzi repl 68!
CC(C)(C)c1ccc(C(=O)NNC(=O)c2cccc(Br)c2)cc1	none
Cc1ccccc1NC(=S)NCC1CCN(C(C)c2ccccc2)C1 (configuration not stated)	T cruzi repl 58
Cc1cccc(/C=N/NC(=O)c2cc(C)nc3ccccc23)n1	none
NS(=O)(=O)c1ccc(CCn2c(=S)[nH]c3ccc(F)cc3c2=O)cc1	none
Cc1cc(/C=C2/C(=N)N3C(=NC2=O)SN=C3S(C)(=O)=O)c(C)n1-c1ccc(F)cc1	SKKanGAS inh 64
COc1cnc(-c2ccccn2)nc1Sc1ccccc1Cl	T cruzi repl 60.4
COc1ccccc1NC(=S)N(Cc1ccc(C)cc1)Cc1ccccn1	T cruzi repl 54.6
O=C(COc1ccc(Cl)cc1)Nc1ncc([N+](=O)[O-])s1	none (no result: CSC inhib, Mdm2-MdmX inh)
CCN(C(=O)COC(=O)c1cc(-c2ccc3cc(OC)ccc3c2)nc2ccccc12)C1CCS(=O)(=O)C1 (configuration not stated)	aSyn 5UTR inh 67
COc1cccc(-c2nn(C)c3sc(C(=O)NCc4ccc5c(c4)OCO5)cc23)c1	none
Cc1ccc(CC(=O)NCCN2CCOCC2)cc1	none
O=C(Nc1ccccn1)c1ccc(-c2ccccc2)cc1	aSyn 5UTR inh 63
COc1cnc(-c2ccccn2)nc1Sc1c(Cl)cccc1Cl	none
C[C@@H](NC(=O)c1[nH]cnc1C(=O)Nc1cccc(Cl)c1)c1ccccc1	none (no result: SKKanGAS inh, T cruzi repl, aSyn 5UTR inh)
CC(C)N1CCc2c(sc(NC(=O)c3ccc4ccccc4c3)c2C(N)=O)C1	CSC inhib 79
Cc1c(C(=O)N/N=C/C(C)C)[nH]c2c([N+](=O)[O-])cccc12	aSyn 5UTR inh 68 (no result: CSC inhib)
CCC(=O)Nc1nc2ccccc2n1Cc1ccccc1	none
Cc1ccc(N2C(=O)C3CC(c4ccccc4)=C4C5C=CC(C6C(=O)N(c7ccc(C)cc7C)C(=O)C56)C4C3C2=O)c(C)c1 (configuration not stated)	T cruzi repl 59 (no result: CSC inhib)
CC1CCCCC1NC(=O)C1CCCN(S(=O)(=O)c2ccc(-n3cnnn3)cc2)C1 (configuration not stated)	none
O=C(OCc1ccccc1)c1cn(-c2ccccc2)nc1-c1ccncc1	T cruzi repl 57
O=c1c2ccccc2nc(COc2ccccc2)n1/N=C/c1cc([N+](=O)[O-])ccc1O	SKKanGAS inh 76, CSC inhib 75
Cc1cccc(CN2CCCC(C(=O)N3CCc4ccccc4C3)C2)c1 (configuration not stated)	T cruzi repl 55
CN(C)CCN(C(=O)c1ccc(S(=O)(=O)N(C)c2ccccc2)cc1)c1nc2ccc(Cl)cc2s1	T cruzi repl 63
CCN(CC(=O)NCc1ccc(Cl)cc1)C(=O)c1oc2ccccc2c1C	none
CC1(C)CC1C(=O)Nc1ccc([N+](=O)[O-])cc1Br (configuration not stated)	none
CCOC(=O)C1=C(CN2CCOCC2)NC(=O)NC1c1cccc([N+](=O)[O-])c1 (configuration not stated)	none
COc1cccc2sc(NN)nc12	none
COc1ccccc1C(=O)NC(=O)Nc1c(C)cc(C)cc1C	none
COc1cc(OC)cc(-c2c(-c3cccs3)c3cc(-c4ccc5c(c4)OCO5)ccc3n2C)c1	none (no result: SKKanGAS inh, T cruzi repl, aSyn 5UTR inh)
S=c1c2c(nc3nc[nH]n13)CCC2	none
COc1ccc(N2CCN(c3ncnc4scc(-c5ccc(F)cc5)c34)CC2)cc1	none
CCOC(=O)CN1C(=O)/C(=C/c2ccccc2Br)Oc2ccccc21	none
CCN(CC)CCNc1nc2cc(OC)c(OC)cc2c2nc(-c3ccccc3)nn12	T cruzi repl 64.7
